# ChEMBL document CHEMBL1137968, “Carbazates as potent inhibitors of hormone-sensitive lipase” (Bioorg Med Chem Lett, 2004)
# Target: T1, Hormone-sensitive lipase (Homo sapiens) (UniProt Q05469)
# T1 sequence (whole entry): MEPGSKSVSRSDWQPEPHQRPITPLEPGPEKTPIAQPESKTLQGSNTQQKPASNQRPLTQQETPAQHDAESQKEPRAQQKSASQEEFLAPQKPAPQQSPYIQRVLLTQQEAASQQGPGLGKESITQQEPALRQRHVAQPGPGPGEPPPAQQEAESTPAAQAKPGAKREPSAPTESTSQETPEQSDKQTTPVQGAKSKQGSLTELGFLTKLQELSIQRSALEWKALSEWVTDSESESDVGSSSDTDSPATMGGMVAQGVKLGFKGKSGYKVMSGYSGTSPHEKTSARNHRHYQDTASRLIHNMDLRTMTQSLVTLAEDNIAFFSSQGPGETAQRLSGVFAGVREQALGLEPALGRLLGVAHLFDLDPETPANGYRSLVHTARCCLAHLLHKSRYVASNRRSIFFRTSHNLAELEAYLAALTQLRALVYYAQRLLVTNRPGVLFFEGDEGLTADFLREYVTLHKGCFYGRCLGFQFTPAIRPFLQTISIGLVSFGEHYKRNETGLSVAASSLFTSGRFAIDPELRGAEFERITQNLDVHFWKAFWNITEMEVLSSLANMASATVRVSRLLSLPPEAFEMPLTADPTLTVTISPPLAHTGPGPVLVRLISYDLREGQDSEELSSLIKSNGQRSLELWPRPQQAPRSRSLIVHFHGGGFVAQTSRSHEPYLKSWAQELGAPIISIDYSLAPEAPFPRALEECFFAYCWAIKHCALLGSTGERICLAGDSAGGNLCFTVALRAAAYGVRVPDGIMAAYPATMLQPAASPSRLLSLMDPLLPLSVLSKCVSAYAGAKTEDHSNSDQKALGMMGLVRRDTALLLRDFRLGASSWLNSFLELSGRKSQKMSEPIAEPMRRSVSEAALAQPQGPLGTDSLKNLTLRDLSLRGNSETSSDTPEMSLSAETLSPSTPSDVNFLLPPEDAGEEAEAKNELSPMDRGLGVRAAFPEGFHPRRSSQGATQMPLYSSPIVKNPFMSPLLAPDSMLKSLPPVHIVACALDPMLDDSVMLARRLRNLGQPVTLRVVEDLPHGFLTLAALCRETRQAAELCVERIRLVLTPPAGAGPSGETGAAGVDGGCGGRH
# Test: Inhibition of recombinant human hormone sensitive lipase (HSL)
# Parameters: concentration or dose not given beside the values
# Conditions: concentration not given here
# Method in brief: (§1)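 Purified recombinant human HSL (specific activity 2.6 U/mg protein) with triolein substrate. Activity measured at 37 °C as ³H-oleic acid release over time from a ³H-trioleoylglycerol emulsion stabilized with phospholipids. Bovine serum albumin served as fatty acid acceptor.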
row,inhibition [%],Structure (SMILES)
1,99,CCOC(=O)Cc1ccc(OC(=O)NN2CCOCC2)cc1
2,99,O=C(NN1CCOCC1)Oc1ccc(NC(=O)C2CCCCC2)cc1
3,99,CC(C)(C)CC(=O)Nc1ccc(OC(=O)NN2CCOCC2)cc1
4,7,CC(=O)Nc1ccc(OC(=O)NN2CCc3ccccc3C2)cc1
5,9,CCOC(=O)NN1CCc2ccccc2C1
6,21,O=C(NN1CCc2ccccc2C1)Oc1ccc(C(=O)c2ccccc2)cc1
7,98,CC(C)(C)OC(=O)Nc1ccc(OC(=O)NN2CCc3ccccc3C2)cc1
8,100,CC(C)(C)C1CCC(C(=O)Nc2ccc(OC(=O)NN3CCOCC3)cc2)CC1 (stereo unspecified)
9,100,O=C(Cc1ccc(OC(=O)NN2CCOCC2)cc1)OCc1ccccc1
10,4,O=C(NN1CCc2ccccc2C1)OCc1ccccc1
11,98,O=C(NN1CCc2ccccc2C1)Oc1ccc(Cl)cc1
12,84,CCCC(=O)Nc1ccc(OC(=O)NN2CCOCC2)cc1
13,8,CC(C)(C)OC(=O)NN1CCc2ccccc2C1
14,95,COC(=O)Cc1ccc(OC(=O)NN2CCOCC2)cc1
15,3,O=C(NN1CCc2ccccc2C1)Oc1c(Cl)cccc1Cl
16,20,CC(=O)Nc1ccc(OC(=O)NN2CCOCC2)cc1
17,76,COc1ccccc1OC(=O)NN1CCc2ccccc2C1
18,99,O=C(NN1CCCCC1)Oc1ccc(Cl)cc1
19,57,COC(=O)c1ccc(OC(=O)NN2CCc3ccccc3C2)cc1
20,100,O=C(NN1CCCC1)Oc1ccc(Cl)cc1
21,97,COc1ccc(OC(=O)NN2CCc3ccccc3C2)cc1

row,Structure (SMILES),inhibition [%]
1,O=C(NN1CCc2ccccc2C1)Oc1ccc(Cc2ccccc2)cc1,97
2,CC1Cc2ccccc2CN1NC(=O)Oc1ccc(Cl)cc1 (stereo unspecified),99
3,O=C(NN1CCOCC1)Oc1ccc(Cl)cc1,99
4,CN1CCN(NC(=O)Oc2ccc(Cl)cc2)CC1,98
5,CN(C(=O)Oc1ccc(Cl)cc1)N1CCc2ccccc2C1,2
6,CC1c2ccccc2CCN1NC(=O)Oc1ccc(Cl)cc1 (stereo unspecified),91

# Target: T2, Hormone-sensitive lipase (Homo sapiens, UniProt Q05469)
# T2 sequence (Q05469 whole entry): T1 sequence (whole entry)
# Test: Inhibition of human recombinant hormone sensitive lipase.
# Conditions: not given
# Method in brief: as §1
row,IC50 [nM],Structure (SMILES)
1,138,CCOC(=O)Cc1ccc(OC(=O)NN2CCOCC2)cc1
2,10,O=C(NN1CCOCC1)Oc1ccc(NC(=O)C2CCCCC2)cc1
3,47,CC(C)(C)CC(=O)Nc1ccc(OC(=O)NN2CCOCC2)cc1
4,1,CC(C)(C)C1CCC(C(=O)Nc2ccc(OC(=O)NN3CCOCC3)cc2)CC1 (stereo unspecified)
5,5,O=C(Cc1ccc(OC(=O)NN2CCOCC2)cc1)OCc1ccccc1
6,3200,CCCC(=O)Nc1ccc(OC(=O)NN2CCOCC2)cc1
7,716,COC(=O)Cc1ccc(OC(=O)NN2CCOCC2)cc1
8,24,O=C(NN1CCCC1)Oc1ccc(Cl)cc1

row,Structure (SMILES),IC50 [nM]
1,O=C(NN1CCc2ccccc2C1)Oc1ccc(Cc2ccccc2)cc1,97
2,CC1Cc2ccccc2CN1NC(=O)Oc1ccc(Cl)cc1 (stereo unspecified),35
3,O=C(NN1CCOCC1)Oc1ccc(Cl)cc1,184
4,CN1CCN(NC(=O)Oc2ccc(Cl)cc2)CC1,515
5,CC1c2ccccc2CCN1NC(=O)Oc1ccc(Cl)cc1 (stereo unspecified),32
6,O=C(NN1CCc2ccccc2C1)Oc1ccccc1,205
